According to ChEMBL document CHEMBL1133838, “Novel 5-vinyl pyrimidine nucleosides with potent anti-hepatitis B virus activity” (Bioorg Med Chem Lett, 2001):
In brackets after ≈: the same amount, converted by molar mass.

What was measured:
Homo sapiens [1] = organism: Homo sapiens; test: Concentration required to reduce the proliferation of PHA stimulated human peripheral blood T lymphocytes; format: functional
Outline: (§1)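 Fresh human peripheral blood T lymphocytes stimulated with PHA and grown with drug. Cellular DNA synthesis followed by [methyl-3H]thymidine incorporation. Value is the concentration (μg/mL) reducing proliferation to 50% of untreated PHA-stimulated controls. Tested up to 50 μg/mL.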

Vero [2] = test: Compound was evaluated for cytotoxicity against stationary Vero cells using MTT assay; format: functional; conditions: Chlorocebus sabaeus
Outline: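 Stationary Vero cells exposed to drug for 3 days. Viability read by MTT assay against untreated controls. CC50 taken as the concentration (μg/mL) giving 50% loss of viability. ">" means 50% was not reached at the highest concentration tested.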

Vero [3] = test: Concentration required to inhibit plaque formation by HSV-1 strain KOS (TK+) in monolayers of vero cells; format: functional, cell-based; conditions: Chlorocebus sabaeus
Outline: (§2)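 Vero cells seeded one day ahead. Infected with HSV-1 KOS (TK+) or TK-deficient KOSSB at ~100 PFU/well for 1 h at 37 °C. Inoculum replaced by medium with serial drug dilutions in duplicate, then refined by 1:2 dilutions. Acyclovir control at 5 and 1 μg/mL (TK+) or 50, 25, 10, 1 μg/mL (TK−). After 48 h at 37 °C, fixed with methanol and Giemsa-stained. Plaques counted against no-drug wells for EC50.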

Vero [4] = test: Concentration required to inhibit plaque formation by HSV-1 strain KOSSB (TK-) in monolayers of vero cells; format: functional, cell-based; conditions: Chlorocebus sabaeus; outline: as §2
Nucleic Acid = test: Concentration required to reduce the viral DNA in infected cells to 50% of untreated infected controls.; format: functional, cell-based; conditions: Duck hepatitis B virus
Outline: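 Confluent primary hepatocyte cultures from chronically DHBV-infected Pekin ducks treated with drug. Viral DNA in cells measured against untreated infected controls. EC50 in μg/mL. Three independent experiments, with the range of EC50 reported.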

Duck hepatitis B virus = test: Percent inhibition of viral DNA in the presence of 10 ug/mL compound compared to untreated infected controls in duck hepatocytes
Homo sapiens [5] = organism: Homo sapiens; test: Concentration required to reduce the proliferation of PHA stimulated human peripheral blood T lymphocytes to 50% of untreated PHA Stimulated control; format: functional; outline: as §1

| Compound | EC50 (Nucleic Acid) [mg/L] | IC50 (Homo sapiens [1]) [mg/L] | CC50 (Vero [2]) [mg/L] | EC50 (Vero [3]) [mg/L] | EC50 (Vero [4]) [mg/L] | Inhibition (Duck hepatitis B virus) [%] | IC50 (Homo sapiens [5]) [mg/L] |
| --- | --- | --- | --- | --- | --- | --- | --- |
| C=Cc1cn(COCCO)c(=O)[nH]c1=O | > 10 | > 50 | > 100 | > 25 | > 50 | 40.6 | – |
| C=Cc1cn(COC(CO)CO)c(=O)[nH]c1=O | 1 (≈ 4.13 µM) | > 50 | > 100 | > 25 | > 50 | 81 | – |
| Nc1ccn([C@@H]2CSC(CO)O2)c(=O)n1 (single isomer, unassigned) [LAMIVUDINE] | 0.01 (≈ 0.0436 µM) | – | > 100 | – | – | 96 | > 50 |
| Nc1nc2c(ncn2COCCO)c(=O)[nH]1 [ACYCLOVIR] | – | – | > 100 | 0.5 (≈ 2.22 µM) | 40 (≈ 178 µM) | – | – |

Now from value to molecule, other results behind:

| EC50 (Nucleic Acid) [mg/L] | Compound | IC50 (Homo sapiens [1]) [mg/L] | CC50 (Vero [2]) [mg/L] | EC50 (Vero [3]) [mg/L] | EC50 (Vero [4]) [mg/L] | Inhibition (Duck hepatitis B virus) [%] | IC50 (Homo sapiens [5]) [mg/L] |
| --- | --- | --- | --- | --- | --- | --- | --- |
| 3 (≈ 12.5 µM) | C=Cc1cn(CCC(CO)CO)c(=O)[nH]c1=O | > 50 | > 100 | > 25 | > 50 | 77.5 | – |
| 1.5 (≈ 5.88 µM) | Nc1nc2c(ncn2COC(CO)CO)c(=O)[nH]1 [GANCICLOVIR] | – | – | – | – | – | – |
| 0.3 (≈ 1.18 µM) | Nc1nc(O)c2ncn(CCC(CO)CO)c2n1 [PENCICLOVIR] | – | – | – | – | – | – |
